Experimental findings from ChEMBL document CHEMBL3526048, “In vitro metabolism of rivoglitazone, a novel peroxisome proliferator-activated receptor γ agonist, in rat, monkey, and human liver microsomes and freshly isolated hepatocytes” (Drug Metab Dispos, 2011) are described below.

Series [1] addresses T1, UDP-glucuronosyltransferase 2B7 (Homo sapiens, UniProt P16662).
T1 sequence (P16662 whole entry): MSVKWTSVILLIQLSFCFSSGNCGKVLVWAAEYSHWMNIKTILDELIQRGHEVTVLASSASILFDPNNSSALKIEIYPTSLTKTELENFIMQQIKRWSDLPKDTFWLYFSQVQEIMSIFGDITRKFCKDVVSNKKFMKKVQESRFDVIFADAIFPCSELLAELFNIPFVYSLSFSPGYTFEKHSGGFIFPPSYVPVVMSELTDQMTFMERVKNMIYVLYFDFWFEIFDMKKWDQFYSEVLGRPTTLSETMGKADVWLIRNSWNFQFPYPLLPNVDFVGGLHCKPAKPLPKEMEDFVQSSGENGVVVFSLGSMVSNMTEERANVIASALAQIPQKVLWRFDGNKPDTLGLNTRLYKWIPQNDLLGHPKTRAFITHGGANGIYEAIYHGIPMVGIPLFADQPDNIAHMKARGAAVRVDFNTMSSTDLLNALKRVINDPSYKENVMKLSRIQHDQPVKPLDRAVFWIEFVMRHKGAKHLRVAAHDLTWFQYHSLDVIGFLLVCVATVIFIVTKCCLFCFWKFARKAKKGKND
The experiment in a line: Activity of human UGT2B7 expressed in microsomes isolated from baculovirus infected insect cell assessed as enzyme-mediated 2-mercapto-3-(4-((6-methoxy-1-methyl-1H-benzo[d]imidazol-2-yl)methoxy)phenyl)propanoic acid formation at 20 uM after 4 hrs by radio-HPLC/LC-MS/MS analysis in presence of UDPGA, UDPGA/SAM and NADPH-generating system in presence of UDPGA and UDPGA/SAM. It counts as ADME.

Series [2] is described as follows: Drug metabolism in human hepatocytes assessed as formation of 5-(4-((6-methoxy-1H-benzo[d]imidazol-2-yl)methoxy)benzyl)thiazolidine-2,4-dione at 30 uM after 3 hrs by radio-HPLC/LC-MS/MS analysis in presence of NADPH-generating system and NADPH-generating system/SAM. Format: ADME, cell-based, Hepatocyte.
The target in series [3] is T1, UDP-glucuronosyltransferase 2B7. The experiment in a line: Activity of human UGT2B7 expressed in microsomes isolated from baculovirus infected insect cell assessed as enzyme-mediated 5-(4-((6-hydroxy-1-methyl-1H-benzo[d]imidazol-2-yl)methoxy)benzyl)thiazolidine-2,4-dione formation at 20 uM after 4 hrs by radio-HPLC/LC-MS/MS analysis in presence of NADPH-generating system/SAM. It counts as ADME.

Series [4] has as its target Cytochrome P450 3A5 (Homo sapiens, UniProt P20815). The experiment in a line: Activity of human CYP3A5 expressed in microsomes isolated from baculovirus infected insect cell assessed as enzyme-mediated 2-mercapto-3-(4-((6-methoxy-1-methyl-1H-benzo[d]imidazol-2-yl)methoxy)phenyl)propanamide formation at 20 uM after 2 hrs by radio-HPLC/LC-MS/MS analysis in presence of NADPH-generating system and NADPH-generating system/SAM. Format: ADME. The gist of the method:
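cDNA-expressed human CYP3A5 in baculovirus-insect-cell microsomes (1 mg/ml protein) was incubated with [¹⁴C]rivoglitazone (20 μM) in 50 mM potassium phosphate (pH 7.4) or 100 mM Tris-HCl (pH 7.5). NADPH-generating system: 2 mM NADP⁺, 20 mM glucose 6-phosphate, 2 units/ml G6PDH, 10 mM MgCl₂. Incubation ran 2 h at 37°C with shaking; insect-cell control supersomes served as control. Acetonitrile stop, supernatant concentrated, then radio-HPLC, LC-MS and LC-MS/MS.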

The target in series [5] is T2, Cytochrome P450 3A4 (Homo sapiens, UniProt P08684). Description: Activity of human CYP3A4 expressed in microsomes isolated from baculovirus infected insect cell assessed as enzyme-mediated 3-(4-((6-methoxy-1-methyl-1H-benzo[d]imidazol-2-yl)methoxy)phenyl)-2-(methylthio)propanamide formation at 20 uM after 2 hrs by radio-HPLC/LC-MS/MS analysis in presence of NADPH-generating system/SAM. It counts as ADME.
T2 sequence (P08684 whole entry): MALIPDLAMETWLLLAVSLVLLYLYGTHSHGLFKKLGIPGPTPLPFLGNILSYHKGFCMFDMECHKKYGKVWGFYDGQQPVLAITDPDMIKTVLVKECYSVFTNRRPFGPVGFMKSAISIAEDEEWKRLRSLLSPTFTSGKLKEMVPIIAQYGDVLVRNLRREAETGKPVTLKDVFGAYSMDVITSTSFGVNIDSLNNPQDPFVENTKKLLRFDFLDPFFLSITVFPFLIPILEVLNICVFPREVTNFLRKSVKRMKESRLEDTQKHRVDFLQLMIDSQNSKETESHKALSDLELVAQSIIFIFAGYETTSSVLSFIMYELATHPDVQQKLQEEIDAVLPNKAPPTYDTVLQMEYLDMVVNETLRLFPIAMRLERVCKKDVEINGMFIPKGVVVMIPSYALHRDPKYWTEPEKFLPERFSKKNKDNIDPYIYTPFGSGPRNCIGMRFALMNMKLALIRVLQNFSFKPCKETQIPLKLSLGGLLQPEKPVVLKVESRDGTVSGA

Series [6] addresses T2, Cytochrome P450 3A4. The experiment in a line: Activity of human CYP3A4 expressed in microsomes isolated from baculovirus infected insect cell assessed as enzyme-mediated (2S,3S,4S,5R,6R)-6-((1-carboxy-2-(4-((6-methoxy-1-methyl-1H-benzo[d]imidazol-2-yl)methoxy)phenyl)ethylthio)carbonylamino)-3,4,5-trihydroxytetrahydro-2H-pyran-2-carboxylic acid formation at 20 uM after 2 hrs by radio-HPLC/LC-MS/MS analysis in presence of NADPH-generating system/SAM. It counts as ADME.

Series [7] deals with T3, UDP-glucuronosyltransferase 1A1 (Homo sapiens, UniProt P22309).
T3 sequence (P22309 whole entry): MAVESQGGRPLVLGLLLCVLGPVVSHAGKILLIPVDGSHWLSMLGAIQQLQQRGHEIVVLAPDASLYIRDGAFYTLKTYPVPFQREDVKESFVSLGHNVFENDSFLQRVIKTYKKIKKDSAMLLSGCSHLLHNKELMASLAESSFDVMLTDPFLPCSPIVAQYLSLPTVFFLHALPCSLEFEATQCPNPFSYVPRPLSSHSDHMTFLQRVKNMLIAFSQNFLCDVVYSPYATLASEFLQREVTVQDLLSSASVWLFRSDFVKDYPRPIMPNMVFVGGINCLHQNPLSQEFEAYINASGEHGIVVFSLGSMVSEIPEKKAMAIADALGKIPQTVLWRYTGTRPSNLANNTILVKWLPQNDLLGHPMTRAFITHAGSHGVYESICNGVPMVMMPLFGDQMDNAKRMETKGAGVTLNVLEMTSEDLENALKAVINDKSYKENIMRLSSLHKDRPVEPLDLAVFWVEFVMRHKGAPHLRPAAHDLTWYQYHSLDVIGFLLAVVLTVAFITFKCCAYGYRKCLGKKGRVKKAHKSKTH
Description: Activity of human UGT1A1 expressed in microsomes isolated from baculovirus infected insect cell assessed as enzyme-mediated (2S,3S,4S,5R,6R)-3,4,5-trihydroxy-6-(5-(4-((6-methoxy-1-methyl-1H-benzo[d]imidazol-2-yl)methoxy)benzyl)-2,4-dioxothiazolidin-3-yl)tetrahydro-2H-pyran-2-carboxylic acid formation at 20 uM after 4 hrs by radio-HPLC/LC-MS/MS analysis in presence of UDPGA. Format: ADME. The gist of the method: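 Alamethicin (50 μg/mg protein, 15 min on ice) pretreated expressed human UGT microsomes (1 mg/ml protein) from baculovirus-infected insect cells. Incubation with [¹⁴C]rivoglitazone (20 μM) in 100 mM Tris-HCl (pH 7.5) with 10 mM MgCl₂, started by 5 mM UDPGA, 4 h at 37°C with shaking. UGT insect-cell control supersomes were run alongside. Acetonitrile stop, concentrated supernatant analysed by radio-HPLC, LC-MS and LC-MS/MS.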

Chain of Cytochrome P450 3A5 (P20815 whole entry): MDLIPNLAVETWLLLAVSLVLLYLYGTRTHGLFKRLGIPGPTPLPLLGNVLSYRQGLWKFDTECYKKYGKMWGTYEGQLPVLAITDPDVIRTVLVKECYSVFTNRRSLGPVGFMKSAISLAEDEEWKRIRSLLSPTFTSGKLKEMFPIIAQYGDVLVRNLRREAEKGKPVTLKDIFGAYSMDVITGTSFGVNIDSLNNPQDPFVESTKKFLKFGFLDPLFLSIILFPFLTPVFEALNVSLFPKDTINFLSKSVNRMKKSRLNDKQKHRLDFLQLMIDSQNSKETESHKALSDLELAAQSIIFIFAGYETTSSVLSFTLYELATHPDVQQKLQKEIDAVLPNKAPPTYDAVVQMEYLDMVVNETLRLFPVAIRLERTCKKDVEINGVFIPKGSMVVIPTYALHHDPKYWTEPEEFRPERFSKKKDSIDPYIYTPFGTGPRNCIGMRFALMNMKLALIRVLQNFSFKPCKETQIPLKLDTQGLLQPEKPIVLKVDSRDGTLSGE

`COc1ccc2nc(COc3ccc(C[14CH]4SC(=O)NC4=O)cc3)n(C)c2c1.Cl` (racemic): the Drug metabolism result is recorded as “metabolite_detected” in series [1]; “metabolite_detected” in series [2]; “metabolite_not_detected” in series [3]; “metabolite_detected” in series [4]; “metabolite_not_detected” in series [5]; “metabolite_not_detected” in series [6]. In addition, the Drug metabolism result in series [7] is on record as “metabolite_not_detected”.
